Holding throughout (assay type): physicochemical
Data set [1] in a line: Chemical stability in NH3-EtOH (9:1, v/v) at room temperature assessed as time taken for complete hydrolysis. Summed up:
(§1)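 Nucleoside derivatives carrying 2-substituted benzoyl masking groups were kept in the basic solution. The time until hydrolysis was complete was recorded. Substrates showing no change over a 24 h observation window were scored as stable at 24 h.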

Data set [2] is described as follows: Chemical stability in 0.5 M NaOH/EtOH solution at room temperature assessed as time taken for complete hydrolysis. In a few lines:
as §1

Data set [3] is described as follows: Chemical stability in NH3-EtOH (9:1, v/v) at 55 deg C assessed as time taken for complete hydrolysis. In a few lines:
as §1

Data set [4] is described as follows: Chemical stability in 2 M NaOH/EtOH solution at room temperature assessed as time taken for complete hydrolysis. In a few lines: as §1
A short description of data set [5]: Chemical stability in 1.5 M NaOMe/MeOH solution at room temperature assessed as time taken for complete hydrolysis. Summed up:
as §1

Turning to `Cc1cn([C@H]2C[C@H](O)[C@@H](COC(=O)c3ccccc3[Si](C)(C)C)O2)c(=O)[nH]c1=O`, the Stability is more than 24 h in data set [1], 24 h in data set [2], more than 24 h in data set [3] and 4 h in data set [4].
Consider `Cc1cn([C@H]2C[C@H](O)[C@@H](COC(=O)c3ccccc3C(C)(C)C)O2)c(=O)[nH]c1=O`, for which the Stability in data set [1] was more than 24 h; in data set [2], 24 h; in data set [3], more than 24 h; in data set [4], 4 h.
`C[Si](C)(C)c1ccccc1C(=O)Nc1ccn([C@H]2C[C@H](O)[C@@H](CO)O2)c(=O)n1`: the Stability in data set [3], in data set [5] and in data set [4] was more than 24 h throughout.
In the case of `C[Si](C)(C)c1ccccc1C(=O)O[C@@H]1[C@H](O)[C@@H](CO)O[C@H]1n1ccc(=O)[nH]c1=O`, the Stability in data set [1] was 48 h; in data set [3], 8 h.
As to `Cc1cn([C@H]2C[C@H](O)[C@@H](COC(=O)C=C[Si](C)(C)C)O2)c(=O)[nH]c1=O`, the Stability in data set [1] is 12 h; in data set [3], 4 h.
For the compound `Cc1ccccc1C(=O)OC[C@H]1O[C@@H](n2cc(C)c(=O)[nH]c2=O)C[C@@H]1O`, the Stability in data set [1] turned out to be 24 h; in data set [2], 1 h; in data set [3] it was 10 h; in data set [4] it was 0.25 h.

The values above are taken from ChEMBL document CHEMBL1154120, “Synthesis and properties of nucleoside derivatives acylated by chemically stable 2-(trimethylsilyl)benzoyl group” (Bioorg Med Chem, 2009).
